Measured values as given in publication PMC3863768 (Journal of medicinal chemistry, 2012).
Substitutions are numbered along the chain they refer to.

What was measured:
PfNMT = biological target: T1, PfNMT (Plasmodium falciparum, UniProt Q9U419); assay: NMT enzyme inhibition assay; type: biochemical, P. falciparum; details: for activity drop vs. 4 / lower inhibition vs. 4: compared with compound 4; for lower inhibition vs. 4: shorter or longer spacers than the methylene ester
T1 sequence (Q9U419 1-410): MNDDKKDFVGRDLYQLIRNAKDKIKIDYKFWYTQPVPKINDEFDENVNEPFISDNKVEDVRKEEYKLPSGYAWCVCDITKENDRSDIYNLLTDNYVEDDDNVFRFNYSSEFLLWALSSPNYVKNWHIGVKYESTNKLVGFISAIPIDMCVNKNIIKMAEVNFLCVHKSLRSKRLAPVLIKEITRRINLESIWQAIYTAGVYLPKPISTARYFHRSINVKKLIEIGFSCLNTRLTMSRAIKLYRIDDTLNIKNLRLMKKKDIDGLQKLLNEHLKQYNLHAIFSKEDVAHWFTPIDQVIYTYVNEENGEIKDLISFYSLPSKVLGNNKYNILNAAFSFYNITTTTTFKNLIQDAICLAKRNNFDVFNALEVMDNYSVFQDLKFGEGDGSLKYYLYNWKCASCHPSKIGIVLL
Method in brief: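 Stopped with streptavidin PVT beads in pH 4 stop solution; scintillation counted. No-inhibitor wells set 100%, no-enzyme wells 0%. Test compound 500 μM to 2 nM, in duplicate. IC50 by nonlinear regression, averaged from two independent curves.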

HsNMT1 = biological target: T2, HsNMT1 (Homo sapiens, UniProt P30419); assay: NMT enzyme inhibition assay; type: biochemical
T2 sequence (P30419 109-496 limits assumed): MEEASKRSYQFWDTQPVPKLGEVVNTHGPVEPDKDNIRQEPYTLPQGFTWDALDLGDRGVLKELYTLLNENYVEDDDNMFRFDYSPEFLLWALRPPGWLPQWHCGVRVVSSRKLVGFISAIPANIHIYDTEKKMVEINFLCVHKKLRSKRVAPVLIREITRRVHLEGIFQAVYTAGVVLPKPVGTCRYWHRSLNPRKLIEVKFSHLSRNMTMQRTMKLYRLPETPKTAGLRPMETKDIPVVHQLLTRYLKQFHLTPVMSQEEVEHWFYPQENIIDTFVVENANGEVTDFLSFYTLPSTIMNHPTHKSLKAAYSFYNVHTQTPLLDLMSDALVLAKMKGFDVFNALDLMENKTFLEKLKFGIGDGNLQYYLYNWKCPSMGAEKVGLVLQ

P. falciparum, 3D7 line = assay: P. falciparum inhibition assay; type: cell-based; details: synchronized P. falciparum trophozoites (3D7 line)
Method in brief: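 Synchronous late-trophozoite cultures (1% parasitemia, 2% hematocrit) with test compound in 0.5% DMSO, 48 h at 37 °C. Aliquots stained with hydroethidine (1:200 dilution of 10 mg/mL stock in PBS), 20 min at 37 °C; 50,000 cells counted by flow cytometry. Untreated parasites and uninfected RBCs are the controls; % inhibition computed.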

HsNMT1 Y296A = biological target: T3, HsNMT1 Y296A (Homo sapiens, UniProt P30419, Y296A); assay: NMT enzyme inhibition assay; type: biochemical; details: HsNMT1 Y296A vs wild type
T3 sequence (P30419 109-496 Y296A limits assumed): T2 sequence (P30419 109-496 limits assumed) with Y188A

Cc1c(CCc2ccccc2)oc2cccc(OC3CCNCC3)c12 [Compound 18, 4-{[3-Methyl-2-(2-phenylethyl)-1-benzofuran-4-yl]oxy}piperidine]
PfNMT inhibition (in words) (PfNMT): does not confer inhibitory activity

Cc1c(-c2nc(Cc3ccccc3)no2)oc2cccc(OC3CCNCC3)c12 [Compound 25]
PfNMT inhibition (in words) (PfNMT): promising potency

Cc1c(COCc2ccccc2)oc2cccc(OC3CCNCC3)c12 [Compound 21, 4-({2-[(Benzyloxy)methyl]-3-methyl-1-benzofuran-4-yl}oxy)-piperidine]
activity drop vs. 4 (PfNMT; PfNMT inhibition): 40 fold

Cc1c(C(=O)NC(C)C)oc2cccc(OC3CCNCC3)c12 [Compound 9, N-isopropyl-3-methyl-4-(piperidin-4-yloxy)benzofuran-2-carboxamide]
IC50 (PfNMT): > 200 µM

CCOC(=O)c1oc2cccc(OC3CCNCC3)c2c1C [Compound 2, Ethyl 3-methyl-4-(piperidin-4-yloxy) benzofuran-2-carboxylate]
activity improvement over 1 (PfNMT; PfNMT inhibition, compared with compound 1): 3 fold
selectivity over human NMT1 (in words) (HsNMT1): good human selectivity

CCOC(=O)c1oc2cccc(OCCCNCc3cccnc3)c2c1C [Compound 1, reference compound]
PfNMT inhibition (in words) (PfNMT): moderate inhibition
selectivity over human NMT1 (in words) (HsNMT1): promising selectivity

Cc1c(C(=O)OCc2ccccc2)oc2cccc(OC3CCNCC3)c12 [Compound 4]
anti-plasmodial effect in vitro (in words) (P. falciparum, 3D7 line): highest anti-parasitic activity

Cc1c(C(=O)/C=C/c2ccccc2)oc2cccc(OC3CCNCC3)c12 [Compound 23, (2E)-1-[3-Methyl-4-(piperidin-4-yloxy)-1-benzofuran-2-yl]-3-phenylprop-2-en-1-one]
improvement in affinity vs. 22 (PfNMT; PfNMT inhibition, compared with compound 22): 3 fold

Cc1c(C(=O)CCc2ccccc2)oc2cccc(OC3CCNCC3)c12 [Compound 22]
activity drop vs. 4 (PfNMT; PfNMT inhibition): 40 fold

Cc1c(C(=O)OCCc2ccccc2)oc2cccc(OC3CCNCC3)c12 [Compound 7]
lower inhibition vs. 4 (PfNMT): 10- to 100 fold

Cc1c(C(=O)NC2CCCCC2)oc2cccc(OC3CCNCC3)c12 [Compound 10]
IC50 (PfNMT): > 100 µM

Cc1c(C(=O)Oc2ccccc2)oc2cccc(OC3CCNCC3)c12 [Compound 3, Phenyl 3-methyl-4-(piperidin-4-yloxy)-1-benzofuran-2-carboxylate]
lower inhibition vs. 4 (PfNMT): 10- to 100 fold

COc1cccc(COC(=O)c2oc3cccc(OC4CCNCC4)c3c2C)c1 [Compound 26]
PfNMT inhibition (in words) (PfNMT): comparable potency to the parent compound 4
HsNMT1 inhibition (in words) (HsNMT1): weak inhibition
increase in affinity on mutation of the human NMT (HsNMT1 Y296A): four- to five-fold

O=S(=O)(Cc1ccccc1)c1cc2c(OC3CCNCC3)cccc2o1 [Compound 24, 4-{[2-(Phenylmethane)sulfonyl-1-benzofuran-4-yl]oxy}piperidine]
PfNMT inhibition (in words) (PfNMT): dramatic loss of activity

Cc1c(C(=O)OCCCc2ccccc2)oc2cccc(OC3CCNCC3)c12 [Compound 8]
lower inhibition vs. 4 (PfNMT): 10- to 100 fold
